Test results taken from ChEMBL document CHEMBL2429834, “Potent histone deacetylase inhibitors derived from 4-(aminomethyl)-N-hydroxybenzamide with high selectivity for the HDAC6 isoform” (J Med Chem, 2013).

Legend:
[1] = biological target: T1, Polyamine deacetylase HDAC10 (Homo sapiens, UniProt Q969S8); assay: Inhibition of N-terminal GST-tagged recombinant human HDAC10 (1 to 481) expressed in baculovirus using Arg-His-Lys-Lys (Ac) as substrate after 1 hr by fluorescence plate reader analysis
T1 sequence (Q969S8 whole entry): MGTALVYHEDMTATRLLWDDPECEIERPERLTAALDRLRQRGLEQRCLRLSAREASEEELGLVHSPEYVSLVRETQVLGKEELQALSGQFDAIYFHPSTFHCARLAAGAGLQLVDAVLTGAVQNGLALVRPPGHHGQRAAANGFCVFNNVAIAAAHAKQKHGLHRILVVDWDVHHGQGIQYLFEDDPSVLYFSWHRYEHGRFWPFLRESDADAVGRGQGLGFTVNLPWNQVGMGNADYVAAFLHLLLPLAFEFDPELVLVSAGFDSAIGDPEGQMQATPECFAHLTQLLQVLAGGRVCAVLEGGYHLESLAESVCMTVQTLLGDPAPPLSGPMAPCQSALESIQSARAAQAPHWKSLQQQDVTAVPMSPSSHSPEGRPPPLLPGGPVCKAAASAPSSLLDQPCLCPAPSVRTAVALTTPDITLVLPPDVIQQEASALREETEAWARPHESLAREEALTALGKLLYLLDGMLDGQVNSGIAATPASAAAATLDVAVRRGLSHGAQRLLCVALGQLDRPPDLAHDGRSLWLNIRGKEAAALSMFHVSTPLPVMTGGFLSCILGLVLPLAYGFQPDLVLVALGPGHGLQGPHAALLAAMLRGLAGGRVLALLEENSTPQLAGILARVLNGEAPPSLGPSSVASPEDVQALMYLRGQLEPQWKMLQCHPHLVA

Histone deacetylase 8 = biological target: T2, Histone deacetylase 8 (Homo sapiens, UniProt Q9BY41); assay: Inhibition of full length C-terminal His6x-tagged recombinant human HDAC8 expressed in baculovirus using Arg-His-Lys(Ac)-Lys(Ac) as substrate after 1 hr by fluorescence plate reader analysis
T2 sequence (Q9BY41 whole entry): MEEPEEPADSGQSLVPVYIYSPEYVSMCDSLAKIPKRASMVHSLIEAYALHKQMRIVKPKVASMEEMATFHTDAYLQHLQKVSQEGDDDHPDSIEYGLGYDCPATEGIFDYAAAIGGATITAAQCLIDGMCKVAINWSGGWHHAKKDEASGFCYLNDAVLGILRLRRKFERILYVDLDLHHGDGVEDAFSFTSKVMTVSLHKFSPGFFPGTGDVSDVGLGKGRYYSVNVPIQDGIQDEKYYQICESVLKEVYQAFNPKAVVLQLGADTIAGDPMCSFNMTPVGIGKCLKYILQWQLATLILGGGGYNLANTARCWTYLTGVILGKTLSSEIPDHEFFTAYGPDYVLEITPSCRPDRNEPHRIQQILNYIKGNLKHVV

[2] = Selectivity ratio of IC50 for HDAC1/2 in human HeLa cell nuclear extract to IC50 for N-terminal GST-tagged recombinant HDAC6 (unknown origin); type: cell-based
Summary of the method: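 HDAC6 leg: 1 nM GST-HDAC6 with 8 μM Ac-Arg-Gly-Lys(Ac)-AMC. Nuclear-extract leg: 30 μg/mL HeLa nuclear extract (mainly HDAC1/2) with 20 μM of the same substrate in 50 mM Tris-Cl, 137 mM NaCl, 2.7 mM KCl, 1 mM MgCl2, pH 8.0.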

[3] = biological target: T3, Protein deacetylase HDAC6 (Homo sapiens, UniProt Q9UBN7); assay: Inhibition of HDAC6 in human HeLa cells using acetyl tubulin as substrate assessed as Ac-tubulin accumulation in cytosol after 6 hrs by immunofluorescence assay
T3 sequence (Q9UBN7 whole entry): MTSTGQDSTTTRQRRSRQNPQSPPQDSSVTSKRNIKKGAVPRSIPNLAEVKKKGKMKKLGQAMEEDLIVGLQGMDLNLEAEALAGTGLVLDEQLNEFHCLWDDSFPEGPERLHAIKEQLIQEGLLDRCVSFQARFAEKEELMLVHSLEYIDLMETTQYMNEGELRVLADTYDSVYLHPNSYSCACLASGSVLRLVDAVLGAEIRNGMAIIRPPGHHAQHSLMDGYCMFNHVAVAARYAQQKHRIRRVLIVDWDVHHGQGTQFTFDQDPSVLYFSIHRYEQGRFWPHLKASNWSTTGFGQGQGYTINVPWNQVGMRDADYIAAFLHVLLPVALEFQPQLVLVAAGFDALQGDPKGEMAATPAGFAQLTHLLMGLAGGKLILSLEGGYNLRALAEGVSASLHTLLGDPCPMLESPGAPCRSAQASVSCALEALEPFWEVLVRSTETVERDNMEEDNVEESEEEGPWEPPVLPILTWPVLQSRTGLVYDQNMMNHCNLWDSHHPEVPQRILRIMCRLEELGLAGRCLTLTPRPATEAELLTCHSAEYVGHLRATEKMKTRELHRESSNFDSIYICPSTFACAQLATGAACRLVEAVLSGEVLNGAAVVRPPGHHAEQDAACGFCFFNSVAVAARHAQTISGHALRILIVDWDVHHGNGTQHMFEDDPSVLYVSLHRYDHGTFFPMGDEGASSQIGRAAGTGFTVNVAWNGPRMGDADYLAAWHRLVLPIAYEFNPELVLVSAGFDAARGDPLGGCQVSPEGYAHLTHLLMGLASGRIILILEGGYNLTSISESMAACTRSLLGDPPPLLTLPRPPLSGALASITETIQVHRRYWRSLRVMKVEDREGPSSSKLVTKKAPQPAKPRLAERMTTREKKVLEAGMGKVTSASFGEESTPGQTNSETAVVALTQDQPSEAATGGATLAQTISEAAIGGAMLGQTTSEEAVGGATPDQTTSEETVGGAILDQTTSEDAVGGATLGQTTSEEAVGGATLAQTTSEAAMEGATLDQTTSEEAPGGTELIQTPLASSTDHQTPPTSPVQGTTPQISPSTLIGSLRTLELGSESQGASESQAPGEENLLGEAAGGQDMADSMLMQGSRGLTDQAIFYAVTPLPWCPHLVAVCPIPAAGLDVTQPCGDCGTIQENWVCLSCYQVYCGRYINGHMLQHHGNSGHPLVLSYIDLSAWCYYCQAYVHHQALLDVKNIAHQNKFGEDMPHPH

Histone deacetylase 1 = Histone deacetylase 1 (Homo sapiens, UniProt Q13547); assay: Inhibition of full length GST-tagged recombinant human HDAC1 expressed in baculovirus using Arg-His-Lys-Lys (Ac) as substrate after 2 hrs by fluorescence plate reader analysis
[4] = biological target: T4, Protein deacetylase HDAC6 (Homo sapiens) (UniProt Q9UBN7); assay: Inhibition of HDAC6 in human HeLa cells using acetyl tubulin as substrate assessed as Ac-Lys accumulation in nuclear histones at 20 uM after 24 hrs by immunofluorescence assay relative to control
T4 sequence (whole entry): T3 sequence (Q9UBN7 whole entry)

Histone deacetylase 4 = Histone deacetylase 4 (Homo sapiens, UniProt P56524); assay: Inhibition of N-terminal GST-tagged recombinant human HDAC4 (627 to 1085) expressed in baculovirus using acetyl-Lys(trifluoroacetyl)-AMC as substrate after 2 hrs by fluorescence plate reader analysis
Sequence of Histone deacetylase 4 (P56524 whole entry): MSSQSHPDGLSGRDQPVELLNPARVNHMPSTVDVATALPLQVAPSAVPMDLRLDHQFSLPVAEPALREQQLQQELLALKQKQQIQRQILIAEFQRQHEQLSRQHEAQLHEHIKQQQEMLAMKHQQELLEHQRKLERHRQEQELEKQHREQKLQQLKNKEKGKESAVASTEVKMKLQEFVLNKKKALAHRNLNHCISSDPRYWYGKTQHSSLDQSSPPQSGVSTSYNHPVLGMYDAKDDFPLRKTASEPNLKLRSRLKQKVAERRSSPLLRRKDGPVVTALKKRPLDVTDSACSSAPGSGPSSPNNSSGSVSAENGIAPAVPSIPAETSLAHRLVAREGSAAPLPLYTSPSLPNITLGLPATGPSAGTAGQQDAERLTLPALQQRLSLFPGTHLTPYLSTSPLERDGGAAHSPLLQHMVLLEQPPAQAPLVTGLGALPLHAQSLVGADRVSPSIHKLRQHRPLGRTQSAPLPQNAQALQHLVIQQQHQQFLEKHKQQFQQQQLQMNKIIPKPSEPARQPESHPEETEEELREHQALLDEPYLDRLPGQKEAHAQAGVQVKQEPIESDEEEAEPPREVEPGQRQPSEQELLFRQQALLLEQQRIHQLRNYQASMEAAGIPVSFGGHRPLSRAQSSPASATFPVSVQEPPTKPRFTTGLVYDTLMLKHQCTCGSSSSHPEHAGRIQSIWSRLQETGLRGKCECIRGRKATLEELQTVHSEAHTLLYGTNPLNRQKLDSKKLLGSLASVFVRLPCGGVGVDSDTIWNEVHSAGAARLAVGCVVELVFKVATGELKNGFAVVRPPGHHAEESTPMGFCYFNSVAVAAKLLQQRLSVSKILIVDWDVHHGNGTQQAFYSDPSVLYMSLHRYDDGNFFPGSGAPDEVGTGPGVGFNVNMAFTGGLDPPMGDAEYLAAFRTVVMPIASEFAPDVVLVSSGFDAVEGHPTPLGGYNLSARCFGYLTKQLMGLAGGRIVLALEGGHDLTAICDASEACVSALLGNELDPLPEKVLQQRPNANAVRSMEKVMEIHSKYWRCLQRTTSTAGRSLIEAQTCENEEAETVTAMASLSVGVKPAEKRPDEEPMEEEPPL

Sequence of Histone deacetylase 1 (Q13547 whole entry): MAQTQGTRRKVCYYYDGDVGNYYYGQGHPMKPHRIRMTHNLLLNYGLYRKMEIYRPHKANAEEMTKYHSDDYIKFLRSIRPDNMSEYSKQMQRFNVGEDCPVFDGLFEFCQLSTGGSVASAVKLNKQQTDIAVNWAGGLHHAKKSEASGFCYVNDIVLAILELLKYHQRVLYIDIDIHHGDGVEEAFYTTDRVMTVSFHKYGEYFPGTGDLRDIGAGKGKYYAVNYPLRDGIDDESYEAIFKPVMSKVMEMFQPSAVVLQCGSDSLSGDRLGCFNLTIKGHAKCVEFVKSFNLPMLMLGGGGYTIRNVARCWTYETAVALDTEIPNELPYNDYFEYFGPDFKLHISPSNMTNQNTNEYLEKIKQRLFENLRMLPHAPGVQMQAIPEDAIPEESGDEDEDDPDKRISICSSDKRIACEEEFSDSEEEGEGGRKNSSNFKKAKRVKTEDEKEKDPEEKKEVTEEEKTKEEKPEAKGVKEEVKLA

| Structure (SMILES) | IC50 [1] | IC50 (Histone deacetylase 8) | IC50 [3] | IC50 (Histone deacetylase 1) | inhibition [4] | IC50 (Histone deacetylase 4) | Ratio IC50 [2] |
| --- | --- | --- | --- | --- | --- | --- | --- |
| CC(C)(C)C(=O)N1CCc2cc(C(=O)NO)ccc2C1 | > 50 µM | 2.1 µM | 0.43 µM | > 50 µM | < 20% | > 50 µM | 1500 |
| CC(C)(C)C(=O)N1Cc2ccc(C(=O)NO)cc2C1 | > 50 µM | 1.3 µM | 0.56 µM | > 50 µM | < 20% | > 50 µM | 340 |
| Cn1cccc1C(=O)N1CCc2cc(C(=O)NO)ccc2C1 | > 50 µM | 2.1 µM | 0.21 µM | 45 µM | < 20% | > 50 µM | 500 |
| Cn1cccc1C(=O)N1CCCc2cc(C(=O)NO)ccc2C1 | > 50 µM | 0.89 µM | 1.48 µM | > 50 µM | < 20% | > 50 µM | > 380 |

Now from value to compound, other results behind:

| IC50 [1] | IC50 (Histone deacetylase 8) | IC50 [3] | IC50 (Histone deacetylase 1) | inhibition [4] | IC50 (Histone deacetylase 4) | Structure (SMILES) | Ratio IC50 [2] |
| --- | --- | --- | --- | --- | --- | --- | --- |
| > 50 µM | 1.3 µM | 0.34 µM | > 50 µM | < 20% | > 50 µM | Cn1cccc1C(=O)N1Cc2ccc(C(=O)NO)cc2C1 | 690 |
| 3.7 µM | 0.69 µM | 0.46 µM | 5.8 µM | < 20% | 15 µM | Cn1cccc1C(=O)NCc1ccc(C(=O)NO)cc1 | 115 |
